Assay results reported in ChEMBL document CHEMBL1152521, “Synthesis and biological evaluation of radioiodinated 2,5-diphenyl-1,3,4-oxadiazoles for detecting beta-amyloid plaques in the brain” (Bioorg Med Chem, 2009).
Activity calls are given as the source filed them. The rule behind the calls is not given here.

How the values were obtained:
[1] = Displacement of [125I]IMPY from aggregated amyloid beta (1-42) by gamma counting
[2] = organism: Mus musculus; test: Binding affinity to amyloid beta (1-42) in brain of transgenic 2576 mouse Alzheimer's model at 100 uM after 30 mins by thioflavin S staining-based fluorescence microscopic analysis
[3] = organism: Mus musculus; test: Binding affinity to amyloid beta (1-42) in normal mouse brain at 100 uM after 30 mins by thioflavin S staining-based fluorescence microscopic analysis
[4] = Octanol-phosphate buffer partition coefficient, log P at pH 7.4 by gamma counting of radioactivity
[5] = system: Heart; test: Biodistribution in ddY mouse heart at 0.2 to 0.4 uCi, iv after 30 mins post-injection by gamma counting; format: ADME, organism-based; settings: in vivo, 0.5 h
Procedure, shortened: (§1)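 Normal ddY mice (5-week-old, 22-25 g) received 0.2–0.4 μCi of the 125I-labelled agent by tail-vein injection in 100 μL saline containing 10 μL ethanol. Animals were killed at 2, 10, 30 or 60 min, and organs were removed, weighed and gamma counted. Values are % injected dose per gram, mean (SD) of 4-6 animals.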

[6] = system: Intestine; test: Biodistribution in ddY mouse intestine at 0.2 to 0.4 uCi, iv after 10 mins post-injection by gamma counting; format: ADME, organism-based; settings: in vivo; procedure, shortened: as §1
[7] = system: Pancreas; test: Biodistribution in ddY mouse pancreas at 0.2 to 0.4 uCi, iv after 30 mins post-injection by gamma counting; format: ADME, organism-based; settings: in vivo, 0.5 h; procedure, shortened: as §1
[8] = system: Kidney; test: Biodistribution in ddY mouse kidney at 0.2 to 0.4 uCi, iv after 10 mins post-injection by gamma counting; format: ADME, organism-based; settings: in vivo; procedure, shortened: as §1
[9] = system: Blood; test: Biodistribution in ddY mouse blood at 0.2 to 0.4 uCi, iv after 30 mins post-injection by gamma counting; format: ADME, organism-based; settings: in vivo, 0.5 h; procedure, shortened: as §1
[10] = system: Pancreas; test: Biodistribution in ddY mouse pancreas at 0.2 to 0.4 uCi, iv after 2 mins post-injection by gamma counting; format: ADME, organism-based; settings: in vivo; procedure, shortened: as §1
[11] = system: Liver; test: Biodistribution in ddY mouse liver at 0.2 to 0.4 uCi, iv after 60 mins post-injection by gamma counting; format: ADME, organism-based; settings: in vivo, 1 h; procedure, shortened: as §1
[12] = system: Blood; test: Biodistribution in ddY mouse blood at 0.2 to 0.4 uCi, iv after 2 mins post-injection by gamma counting; format: ADME, organism-based; settings: in vivo; procedure, shortened: as §1
[13] = system: Heart; test: Biodistribution in ddY mouse heart at 0.2 to 0.4 uCi, iv after 10 mins post-injection by gamma counting; format: ADME, organism-based; settings: in vivo; procedure, shortened: as §1
[14] = system: Brain; test: Biodistribution in ddY mouse brain at 0.2 to 0.4 uCi, iv after 60 mins post-injection by gamma counting; format: ADME, organism-based; settings: in vivo, 1 h; procedure, shortened: as §1
[15] = system: Blood; test: Biodistribution in ddY mouse blood at 0.2 to 0.4 uCi, iv after 10 mins post-injection by gamma counting; format: ADME, organism-based; settings: in vivo; procedure, shortened: as §1
[16] = system: Liver; test: Biodistribution in ddY mouse liver at 0.2 to 0.4 uCi, iv after 2 mins post-injection by gamma counting; format: ADME, organism-based; settings: in vivo; procedure, shortened: as §1
[17] = system: Brain; test: Biodistribution in ddY mouse brain at 0.2 to 0.4 uCi, iv after 30 mins post-injection by gamma counting; format: ADME, organism-based; settings: in vivo, 0.5 h; procedure, shortened: as §1
[18] = system: Intestine; test: Biodistribution in ddY mouse intestine at 0.2 to 0.4 uCi, iv after 60 mins post-injection by gamma counting; format: ADME, organism-based; settings: in vivo, 1 h; procedure, shortened: as §1
[19] = system: Pancreas; test: Biodistribution in ddY mouse pancreas at 0.2 to 0.4 uCi, iv after 10 mins post-injection by gamma counting; format: ADME, organism-based; settings: in vivo; procedure, shortened: as §1
[20] = system: Stomach; test: Biodistribution in ddY mouse stomach assessed per organ at 0.2 to 0.4 uCi, iv after 2 mins post-injection by gamma counting; format: ADME, organism-based; settings: in vivo
Procedure, shortened: (§2)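 Normal ddY mice (5-week-old, 22-25 g) were injected by tail vein with 0.2–0.4 μCi of 125I ligand in saline (100 μL) containing 10 μL ethanol. At 2, 10, 30 or 60 min the stomach was removed and gamma counted. Values are % injected dose per organ, mean (SD) of 4-6 animals.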

[21] = system: Brain; test: Biodistribution in ddY mouse brain at 0.2 to 0.4 uCi, iv after 10 mins post-injection by gamma counting; format: ADME, organism-based; settings: in vivo; procedure, shortened: as §1
[22] = system: Spleen; test: Biodistribution in ddY mouse spleen at 0.2 to 0.4 uCi, iv after 2 mins post-injection by gamma counting; format: ADME, organism-based; settings: in vivo; procedure, shortened: as §1
[23] = system: Spleen; test: Biodistribution in ddY mouse spleen at 0.2 to 0.4 uCi, iv after 10 mins post-injection by gamma counting; format: ADME, organism-based; settings: in vivo; procedure, shortened: as §1
[24] = system: Heart; test: Biodistribution in ddY mouse heart at 0.2 to 0.4 uCi, iv after 60 mins post-injection by gamma counting; format: ADME, organism-based; settings: in vivo, 1 h; procedure, shortened: as §1
[25] = system: Spleen; test: Biodistribution in ddY mouse spleen at 0.2 to 0.4 uCi, iv after 30 mins post-injection by gamma counting; format: ADME, organism-based; settings: in vivo, 0.5 h; procedure, shortened: as §1
[26] = system: Stomach; test: Biodistribution in ddY mouse stomach assessed per organ at 0.2 to 0.4 uCi, iv after 30 mins post-injection by gamma counting; format: ADME, organism-based; settings: in vivo, 0.5 h; procedure, shortened: as §2
[27] = system: Heart; test: Biodistribution in ddY mouse heart at 0.2 to 0.4 uCi, iv after 2 mins post-injection by gamma counting; format: ADME, organism-based; settings: in vivo; procedure, shortened: as §1
[28] = system: Kidney; test: Biodistribution in ddY mouse kidney at 0.2 to 0.4 uCi, iv after 2 mins post-injection by gamma counting; format: ADME, organism-based; settings: in vivo; procedure, shortened: as §1
[29] = system: Blood; test: Biodistribution in ddY mouse blood at 0.2 to 0.4 uCi, iv after 60 mins post-injection by gamma counting; format: ADME, organism-based; settings: in vivo, 1 h; procedure, shortened: as §1
[30] = system: Brain; test: Biodistribution in ddY mouse brain at 0.2 to 0.4 uCi, iv after 2 mins post-injection by gamma counting; format: ADME, organism-based; settings: in vivo; procedure, shortened: as §1
[31] = system: Kidney; test: Biodistribution in ddY mouse kidney at 0.2 to 0.4 uCi, iv after 60 mins post-injection by gamma counting; format: ADME, organism-based; settings: in vivo, 1 h; procedure, shortened: as §1
[32] = system: Liver; test: Biodistribution in ddY mouse liver at 0.2 to 0.4 uCi, iv after 30 mins post-injection by gamma counting; format: ADME, organism-based; settings: in vivo, 0.5 h; procedure, shortened: as §1
[33] = system: Pancreas; test: Biodistribution in ddY mouse pancreas at 0.2 to 0.4 uCi, iv after 60 mins post-injection by gamma counting; format: ADME, organism-based; settings: in vivo, 1 h; procedure, shortened: as §1
[34] = system: Liver; test: Biodistribution in ddY mouse liver at 0.2 to 0.4 uCi, iv after 10 mins post-injection by gamma counting; format: ADME, organism-based; settings: in vivo; procedure, shortened: as §1
[35] = system: Stomach; test: Biodistribution in ddY mouse stomach assessed per organ at 0.2 to 0.4 uCi, iv after 10 mins post-injection by gamma counting; format: ADME, organism-based; settings: in vivo; procedure, shortened: as §2
[36] = system: Kidney; test: Biodistribution in ddY mouse kidney at 0.2 to 0.4 uCi, iv after 30 mins post-injection by gamma counting; format: ADME, organism-based; settings: in vivo, 0.5 h; procedure, shortened: as §1
[37] = system: Spleen; test: Biodistribution in ddY mouse spleen at 0.2 to 0.4 uCi, iv after 60 mins post-injection by gamma counting; format: ADME, organism-based; settings: in vivo, 1 h; procedure, shortened: as §1
[38] = system: Intestine; test: Biodistribution in ddY mouse intestine at 0.2 to 0.4 uCi, iv after 2 mins post-injection by gamma counting; format: ADME, organism-based; settings: in vivo; procedure, shortened: as §1
[39] = system: Stomach; test: Biodistribution in ddY mouse stomach assessed per organ at 0.2 to 0.4 uCi, iv after 60 mins post-injection by gamma counting; format: ADME, organism-based; settings: in vivo, 1 h; procedure, shortened: as §2
[40] = system: Intestine; test: Biodistribution in ddY mouse intestine at 0.2 to 0.4 uCi, iv after 30 mins post-injection by gamma counting; format: ADME, organism-based; settings: in vivo, 0.5 h; procedure, shortened: as §1

Q: Which results are given for `CN(C)c1ccc(-c2nnc(-c3ccc(I)cc3)o2)cc1`?
A: Ki [1]: 20.1 nM; Activity [2]: Active; Activity [3]: inactive; logD [4]: 2.43

Q: Which Drug uptake [5] does the source give for `CN(C)c1ccc(-c2nnc(-c3ccc([125I])cc3)o2)cc1` here?
A: 2.03 % ID/g

Q: What about the Drug uptake [6] of the same compound?
A: 11.34 % ID/g

Q: And the Drug uptake [7]?
A: 2.5 % ID/g

Q: What about the Drug uptake [8] of the same compound?
A: 7.8 % ID/g

Q: What about the Drug uptake [9] of the same compound?
A: 2.53 % ID/g

Q: What about the Drug uptake [10] of the same compound?
A: 5.32 % ID/g

Q: And the Drug uptake [11]?
A: 10.01 % ID/g

Q: And the Drug uptake [12]?
A: 3.28 % ID/g

Q: And the Drug uptake [13]?
A: 3.55 % ID/g

Q: What about the Drug uptake [14] of the same compound?
A: 1.78 % ID/g

Q: And the Drug uptake [15]?
A: 3.51 % ID/g

Q: And the Drug uptake [16]?
A: 15.87 % ID/g

Q: And the Drug uptake [17]?
A: 3.16 % ID/g

Q: What about the Drug uptake [18] of the same compound?
A: 16.22 % ID/g

Q: What about the Drug uptake [19] of the same compound?
A: 4.39 % ID/g

Q: What about the Drug uptake [20] of the same compound?
A: 1.4 %ID

Q: What about the Drug uptake [21] of the same compound?
A: 5.93 % ID/g

Q: And the Drug uptake [22]?
A: 3.56 % ID/g

Q: What about the Drug uptake [23] of the same compound?
A: 4.1 % ID/g

Q: What about the Drug uptake [24] of the same compound?
A: 1.54 % ID/g

Q: What about the Drug uptake [25] of the same compound?
A: 2.63 % ID/g

Q: And the Drug uptake [26]?
A: 4.79 %ID

Q: What about the Drug uptake [27] of the same compound?
A: 3.99 % ID/g

Q: What about the Drug uptake [28] of the same compound?
A: 9.14 % ID/g

Q: What about the Drug uptake [29] of the same compound?
A: 2.21 % ID/g

Q: And the Drug uptake [30]?
A: 2.98 % ID/g

Q: And the Drug uptake [31]?
A: 3.81 % ID/g

Q: And the Drug uptake [32]?
A: 12.64 % ID/g

Q: What about the Drug uptake [33] of the same compound?
A: 2.14 % ID/g

Q: And the Drug uptake [34]?
A: 19.12 % ID/g

Q: What about the Drug uptake [35] of the same compound?
A: 4.73 %ID

Q: What about the Drug uptake [36] of the same compound?
A: 5.71 % ID/g

Q: And the Drug uptake [37]?
A: 2.05 % ID/g

Q: And the Drug uptake [38]?
A: 2.28 % ID/g

Q: What about the Drug uptake [39] of the same compound?
A: 5.5 %ID

Q: What about the Drug uptake [40] of the same compound?
A: 12.58 % ID/g

Q: With `OCCOCCOCCOc1ccc(-c2nnc(-c3ccc(I)cc3)o2)cc1` as the compound, how does the Ki [1] read?
A: 258 nM

Q: With `OCCOc1ccc(-c2nnc(-c3ccc(I)cc3)o2)cc1` as the compound, how does the Ki [1] read?
A: 282 nM

Q: For `Oc1ccc(-c2nnc(-c3ccc(I)cc3)o2)cc1`, which Ki [1] is on record?
A: 230 nM
